Assay results reported in the EternaBench riboswitch data.

System: MS2 coat protein
Experiment: apparent Kd, MS2 coat protein; higher = weaker binding; RNA-MaP array; FMN 200 µM where present
Summary of the method: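 Designs were transcribed by stalled E. coli RNA polymerase on Illumina sequencing-chip clusters. They were titrated with SNAP-549-labelled MS2 coat protein from 0.7 or 1.5 nM, doubling to 3 µM, without and then with constant ligand. Buffer: 100 mM Tris-HCl pH 7.5, 80 mM KCl, 4 mM MgCl2, BSA, DTT, yeast tRNA, Tween-20. Green signal was normalised to red-channel RNA signal and control-cluster median Fmax. Apparent Kd is the median of filtered per-cluster binding-curve fits.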

[1] = designed as: OFF switch for flavin mononucleotide, no ligand
[2] = ligand present: flavin mononucleotide, designed as: OFF switch for flavin mononucleotide
[3] = designed as: ON switch for flavin mononucleotide, no ligand
[4] = ligand present: flavin mononucleotide, designed as: ON switch for flavin mononucleotide

| Sequence | apparent Kd [1] | apparent Kd [2] | apparent Kd [3] | apparent Kd [4] |
| --- | --- | --- | --- | --- |
| CGCAUGCGUAGAAUUAGUUGCUGACAGGAUAUGACAUGAGGAUCACCCAUGUGAUUUAAGAAGAGUCAGAAGGGUCACGAUGCG | 10.7 nM | 15.1 nM | – | – |
| UGUGGUGAAGUAGGAUAUCAACACACAUGAGGAUCACCCAUGUUAGAUGUGGAUGUUGUAUGUUAUGAGAAGGACUUCGGUGCG | 23.6 nM | 89 nM | – | – |
| AUAAACGAUCAGGAUAUAUCAAAUCAUAGCUUGAUAGAAGGGAUCACAUGAGGAUCACCCAUGUGAUCUUCUUA | 14 nM | 15.8 nM | – | – |
| ACAAAUGGAGGAUAUACAUGAGGAUCACCCAUGUUUAUCCUACAUAUGUGAUAAUCAUGUAGAAGGCCAUUUGA | 24.7 nM | 15.9 nM | – | – |
| CUUUAGUGAGGAUAUCAGUAGUAAUACAAUAGUAUUAUUACUGAGAAGGCACAUGAGGAUCACCCAUGUUCCUC | 29.4 nM | 120 nM | – | – |
| UUGUACAUAGGAUAUAGUUGUUUGUACAUGAGGAUCACCCAUGUUAUGUAUGUUUUGUUUCUAGAAGGAUGUUGAU | 50.2 nM | 38.9 nM | – | – |
| UAUGUUGUUGUGAGGAUAUACUUAGUUUGACCGUAGUAGAAGGCACAUGAGGAUCACCCAUGUAGAUUUUUGGU | 9.54 nM | 15.8 nM | – | – |
| GGUGGACAUGAGGAUCACCCAUGUGAGGAUAUCGGCCGGUUCGUGGUGGCUGGCGUCUCGAGAAGGCGCAUAGU | 35 nM | 45.7 nM | – | – |
| AAUAAUUAUUAAGGAUAUGGGUUGAUAACAUGAGGAUCACCCAUGUUAAAUAAGCCGAGAGGCUACUAGAAGGAUAUAUAUAUU | – | – | 1050 nM | 435 nM |
| GGGCCCGGAGGAUAUACAAUGGGCUCGGGAAACUGGGUCUUACAUGAGGAUCACCCAUGUAGAAGGCCGGGCCC | 18.9 nM | 23.4 nM | – | – |
| CACAGGGAUUCAGGAUAUAUUAGCCGAGGCCGCGUAGAAGGGAAAUCCUGACAUGAGGAUCACCCAUGUUAACCCACUUUCCAU | – | – | 28.2 nM | 28.8 nM |
| CAGACACAUGAGGAUCACCCAUGUGAGGAUAUGCGUACGUUGUCCGUAGGCGACGUGCGCAGAAGGCGCAUUGG | 110 nM | 252 nM | – | – |
| CCGGAAACGGGUAGCCUGACAUGAGGAUCACCCAUGUGAACCGAGGAUAUGGAUCCUAAUUGGAUCCAGAAGGUGGCAGGCUAC | – | – | 681 nM | 245 nM |
| UGGUACUAGGGAGGAUAUGGGAAGAUACAUGAGGAUCACCCAUGUUUAAGAAUGUCGAGAGGCAACUAGAAGGCCCUAGUACCU | – | – | 504 nM | 19.4 nM |
| UCGACGAAAGUCGAACGAUGUAGCAGAAGGACAUGAGGAUCACCCAUGUCAGCUGUAACAGCCAUGUAGGAUAUGCUACAUCGU | 4.51 nM | 5.53 nM | – | – |
| ACAGGCUUCGAGAAGGACAUGAGGAUCACCCAUGUGCGUGUGAAGCAGCCGUGAGGCUGCAUCAUGUAGGAUAUCGGAGUCUGA | 75.5 nM | 559 nM | – | – |
| AGGAUGUUAGGAUAUCGGAGAUGCGGGAGGAGGUGGAGGUACGAGAAGGAACAUGAGGAUCACCCAUGUGGAAG | 20.3 nM | 19.9 nM | – | – |
| UGAUAGGACAGAGGAUAUACGUGCUAGAGAUACUAGCAAAGUUUCCUGACAUGAGGAUCACCCAUGUAGAAGGCUGUCCUAUCU | 6.56 nM | 20.9 nM | – | – |
| AAUAAUUAGUAAGGAUAUACUAGUGAUUAGCUUGUAGAAGGUACAGUCUUAUGUAUAAUAAAUUAACAUGAGGAUCACCCAUGU | – | – | 11.6 nM | 9.86 nM |
| UUUCUUGGGCAAGGAUAUCCUGUGCGGUUCUGGCUCGUGUCUGUCACAUGAGGAUCACCCAUGUGGGAGAAGGUGCCUGCGGUC | 6.13 nM | 6.1 nM | – | – |
| GUCACGAAUGUAGGAUAUCGAGUGGAUAACACUCGAGAAGGACAUGAGGAUCACCCAUGUACUAUGAAAGAUAAUAAACGUGAC | 14.4 nM | 20.4 nM | – | – |
| GGUCAUCAAGUCAGGAUAUCGUCUGGUCGGUCUGGCGAGAAGGGACAUGAGGAUCACCCAUGUCGUCUCAUCAG | 15.2 nM | 17.7 nM | – | – |
| UUGGACGUCGAAGGAUAUGUAGGAUAUUCCUACAUGAGGAUCACCCAUGUUGACAUGGAAGAAGGACAGAAGGACGAUGUCCAU | – | – | 479 nM | 6.78 nM |
| CCACGAGACUAAGGAUAUGGAGUGUCAACAUAAAACAUGAGGAUCACCCAUGUAAAGAGUACGAUUCAGAAGGUAGAGACGUGG | – | – | 38.3 nM | 23.7 nM |
| CCCAGUUAUCUAGGAUAUUGUACAUGAGGAUCACCCAUGUAAUAAAUGAGGAUUUCGGGUGUCUACAAGAAGGAGAGGAUAGGC | 28.6 nM | 26.1 nM | – | – |
| CGACCCUAAACGAAAUUAUGCAGUCAGGAUAUACAUGAGGAUCACCCAUGUGCGUACCAACUCGUGUAGAAGGGACUUUUAGGG | 24.7 nM | 84.6 nM | – | – |
| UUAAUUCAUGUAGGAUAUCCGAUGCGAAGCGUUGGAGAAGGACAUGAGGAUCACCCAUGUUCUAGCGUCUGAGUACAGAUGCAA | 26.9 nM | 88.5 nM | – | – |
| CCUAGUUGGUAAGGAUAUCCUACACUGUUCUGACCCGUGCAAGCUACAUGAGGAUCACCCAUGUAGGAGAAGGUGCGUCAACGC | 9.11 nM | 9.13 nM | – | – |

| Sequence | apparent Kd [1] | apparent Kd [2] | apparent Kd [3] | apparent Kd [4] |
| --- | --- | --- | --- | --- |
| CUGGUGUGAGGAUAUCAAAGACCUCGGUAAAGAACCGAGGAUGAGAAGGCACAUGAGGAUCACCCAUGUAACAA | 23.3 nM | 32.9 nM | – | – |
| GGGUACAUCGGAGGAUAUCAUGUAAAUACAUGAGGAUCACCCAUGUGGAUGGAGACAUCGGAGAUUGAGAAGGCCGAUGUACCG | – | – | 10.9 nM | 5.56 nM |
| AAUGUACGAGGAUAUACAUAGAUACAGAUACAUGUAGACGUACAUGAGGAUCACCCAUGUAGAAGGCGUACAUA | 178 nM | 73.8 nM | – | – |
| AAGACAUGAGGAUCACCCAUGUAAAGACCGGUCGAUCAAUGUGAGGAUAUACCAUAAUUGAUAGGGUAGAAGGCACUGGGUUGA | – | – | 168 nM | 128 nM |
| GGUUUGGGAGGAUAUGGCUUGAAUGACAUGAGGAUCACCCAUGUAAGUGGAUCUUCCGGGCCAGAAGGCUCGGGCC | 63.8 nM | 136 nM | – | – |
| UAUAUAUAGGCAGGAUAUACAUGUAUAUAUAAUAUAUUAUAUAUUAUUACAUGAGGAUCACCCAUGUAGAAGGGCCAUAUUAUA | 41.3 nM | 65.9 nM | – | – |
| GCAUGCAAGUAGAAGGGCAGAUAUUUUGAUACUGCAGGAUAUGCAGAAUCAUAUCCACAUGAUAACAUGAGGAUCACCCAUGUA | 33.7 nM | 26.1 nM | – | – |
| AACGGGUGGGUAGGAUAUGGCUAUGUCUCAUUGCUAGAAGGACCAGCUGCUACAUGAGGAUCACCCAUGUCGUAGUGCAUCCAG | – | – | 88.2 nM | 13 nM |
| CGAUAACAUAGUUAUCCGUAACGGACAUGAGGAUCACCCAUGUAGGAUAUGUUACUCAACGAGUAACAGAAGGACAUGAGUCUU | 38.2 nM | 324 nM | – | – |
| AAACAUGUCCGAGGAUAUCUGGAAACAUUUCCAAGAGAAGGCGGACAUGAGGAUCACCCAUGUCUCUCCUCAUCAAAUCCAAAU | 9.18 nM | 88.9 nM | – | – |
| AGUCGGAGCAGAGGAUAUACAUGAGGAUCACCCAUGUAAUAAAGUGAAGCCUGGUAACAGGCAAUGUAGAAGGCUGCUCCGACA | 11.3 nM | 77.7 nM | – | – |
| GGUUGGCGAGGAUAUACAUGAGGAUCACCCAUGUGGUCCUGCGAUGGUGUCGCCCUUUGUAGAAGGCGCGGGUC | 45 nM | 42.5 nM | – | – |
| AAUUAUUGAUGAGGAUAUUGUGGUGAAACACGACAAGAAGGCAUUAUUCACAUGAGGAUCACCCAUGUGAGCCUGGUGCAUAUA | 15.5 nM | 13.8 nM | – | – |
| AUGUACCUAGGAUAUACAUGAGGAUCACCCAUGUUCCGGGUGCAAUCAAGUUAAUAUUGUAGAAGGAGGUGAAA | 17 nM | 31.8 nM | – | – |
| GAUAGGACAGAGAAGGACAUAGCUAGAGAUACUAGCAUACGAACCUUUACAUGAGGAUCACCCAUGUAGGAUAUCUGUCCUAUC | 5.43 nM | 6.78 nM | – | – |
| UGGUACUAGGGAGGAUAUGGGAAGAUACAUGAGGAUCACCCAUGUUUAAGAAUGCCGAGAGGCAACUAGAAGGCCCUCGUACCU | – | – | 432 nM | 20.1 nM |
| AAACAUGUCCGAGGAUAUCUGAGAUCAUUUUCAAGAGAAGGCGGACAUGAGGAUCACCCAUGUCUCUCCUCAUCAACUCCAAAU | 18.8 nM | 136 nM | – | – |
| GGUUCCAUCGCAGGAUAUGCUAUCCUUUGGGUAGCAGAAGGGUGAUAACAUGAGGAUCACCCAUGUGGAACCGGGCGUGAGCCC | – | – | 177 nM | 1050 nM |
| AGAUGGUCAGGAUAUGCGUGAAGAAUAAAACAAAUAACAACGCAGAAGGGACAUGAGGAUCACCCAUGUCAUCA | 21.9 nM | 17.3 nM | – | – |
| CUCUUGUAAGGAUAUGACUACAUAAAAAAAAAAAAAUGUAGUCAGAAGGUACAUGAGGAUCACCCAUGUACAAA | 22.7 nM | 25.6 nM | – | – |
| UUAUUAUAUGUAGGAUAUGCAUAUUAUUAUUAUGCAGAAGGACAUGAGGAUCACCCAUGUAUAUUAUUAUUAUAUAUUGUAUAU | 27.8 nM | 43.2 nM | – | – |
| UGAUAGGACAGAGGAUAUGCCGAUAGGAUUUACUAUCGAAGAAUCCUCACAUGAGGAUCACCCAUGUAGAAGGCUGUCCUAUCU | 7.36 nM | 35.9 nM | – | – |
| CUUUUGUGAGGAUAUUAGUAGUAAUACAAUAGUAUUACUACUGAGAAGGCACAUGAGGAUCACCCAUGUUCCUC | 38.2 nM | 147 nM | – | – |
| AUAUUUAAUAUAGGAUAUAGGAAGAAUGAUGAACUAGAAGGAUAACAUACAUGAGGAUCACCCAUGUCCCAUGUGAUCACCCAU | 321 nM | 338 nM | – | – |
| UAAAUGUGAGGAUAUCAGGUGUGCUAGAGAACUGGUACAUCUGAGAAGGCACAUGAGGAUCACCCAUGUUCUUC | 39 nM | 207 nM | – | – |
| AGAUAACAUGUAGGAUAUCGAGGCCUGAGGCCUCGAGAAGGACAUGAGGAUCACCCAUGUUUGCCGAGCAUGGAAUCACGCACU | 18.4 nM | 54.6 nM | – | – |
| CGUUCAGAGAACGAUACGAAUGGACAUGAGGAUCACCCAUGUAGAAGGACAGGAGAAUAACGACUGUAGGAUAUACAUUUAGUG | 41.3 nM | 76 nM | – | – |
